Target: Indoleamine 2,3-dioxygenase 1 (Homo sapiens, UniProt P14902)
Assay: Inhibition of human IDO1 assessed as reduction in convertion of N-formylkynurenine to kynurenine incubated for 30 mins
Summary of the method: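 IC50 values were taken as the mean of at least two independent assays.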

Sequence of Indoleamine 2,3-dioxygenase 1 (P14902 whole entry): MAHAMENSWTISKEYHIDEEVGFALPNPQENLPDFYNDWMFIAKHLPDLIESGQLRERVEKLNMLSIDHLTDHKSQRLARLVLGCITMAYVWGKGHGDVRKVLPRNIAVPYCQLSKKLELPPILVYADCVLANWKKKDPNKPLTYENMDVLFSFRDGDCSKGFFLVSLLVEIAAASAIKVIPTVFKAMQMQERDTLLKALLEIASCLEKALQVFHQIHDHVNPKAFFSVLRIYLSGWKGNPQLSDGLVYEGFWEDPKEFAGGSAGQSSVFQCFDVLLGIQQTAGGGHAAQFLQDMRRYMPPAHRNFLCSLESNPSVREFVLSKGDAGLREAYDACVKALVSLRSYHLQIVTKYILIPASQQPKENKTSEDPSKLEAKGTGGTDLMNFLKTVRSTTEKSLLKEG

| Structure (SMILES) | IC50 |
| --- | --- |
| CCOC(=O)c1cnc2scc(-c3ccc(C)cc3)n12 | 18 µM |
| CCOC(=O)c1cnc2scc(-c3cccc(C)c3)n12 | > 100 µM |
| CCOC(=O)c1cnc2scc(-c3ccccc3C)n12 | > 100 µM |
| CCOC(=O)c1cnc2scc(-c3ccccc3)n12 | > 100 µM |
| CCOC(=O)c1cnc2scc(C3=CCCCC3)n12 | > 100 µM |
| CCOC(=O)c1cnc2scc(-c3ccc(CC)cc3)n12 | 24 µM |
| CCOC(=O)c1cnc2scc(-c3ccc(OC)cc3)n12 | 56 µM |
| CCOC(=O)c1cnc2scc(-c3ccc(Cl)cc3)n12 | 8.1 µM |
| CCOC(=O)c1cnc2scc(-c3ccc(Br)cc3)n12 | 5.5 µM |
| CCOC(=O)c1cnc2scc(Cc3ccccc3)n12 | > 100 µM |
| CCOC(=O)c1cnc2sc3ccccc3n12 | > 100 µM |
| Cc1ccc(-c2csc3ncc(C(=O)NCCc4ccccc4)n23)cc1 | 3.5 µM |
| Cc1ccc(-c2csc3ncc(C(=O)NCCc4cccc(Cl)c4)n23)cc1 | 1.9 µM |
| Cc1ccc(-c2csc3ncc(C(=O)NCCc4ccc5c(c4)OCO5)n23)cc1 | 3.6 µM |
| O=C(NCc1cnc2scc(-c3ccc(Br)cc3)n12)Nc1ccccc1 | 0.22 µM |
| O=C(NCc1ccccc1)NCc1cnc2scc(-c3ccc(Br)cc3)n12 | 0.75 µM |
| O=C(NCc1cnc2scc(-c3ccc(Br)cc3)n12)NC1CCCCC1 | 1.8 µM |
| O=C(NCc1cnc2scc(-c3ccc(Br)cc3)n12)Nc1ccc2c(c1)OCO2 | 0.12 µM |
| COc1cccc(NC(=O)NCc2cnc3scc(-c4ccc(Br)cc4)n23)c1 | 0.16 µM |
| COc1ccc(NC(=O)NCc2cnc3scc(-c4ccc(Br)cc4)n23)cc1 | 0.19 µM |
| N#Cc1ccc(NC(=O)NCc2cnc3scc(-c4ccc(Br)cc4)n23)cc1 | 0.077 µM |
| Cc1ccc(-c2csc3nnc(SCC(=O)Nc4ccc5c(c4)OCO5)n23)cc1 | 3 µM |
| Cc1ccc(-c2csc3ncc(C)n23)cc1 | 1.3 µM |

— ChEMBL document CHEMBL3352613, “Crystal Structures and Structure-Activity Relationships of Imidazothiazole Derivatives as IDO1 Inhibitors” (ACS Med Chem Lett, 2014)
